# High-throughput results deposited in PubChem by Broad Institute.
# PvdQ inh: P. aeruginosa PvdQ acylase inhibition; purified PvdQ acylase, fluorescence plate reader; inhibition, % at 10 µM; AID 488965; 340,000 tested, 0.063% active; in the data active = inhibition above about 30%, passing the limit was not always enough; inconclusive = no clear call, values can overlap the other calls;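 also: 0% = vehicle neutral wells and 100% = reference inhibitor wells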
# SR-BI DiI-HDL act: activators of SR-BI mediated HDL lipid uptake | 320,000 tested, 0.096% active | activation, % at 12.5 µM | CHO ldlA[mSR-BI] cells, DiI-HDL uptake fluorescence, 3 h; 100 = double the neutral-control signal;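 active = mean replicate activation of at least 60% and every replicate at or above 60%; inconclusive = mean or all-replicate condition met, but not both; inactive = mean below 60% and not all replicates reaching 60%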;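 also: 0% = median plate neutral-control signal and 100% = twice that signal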
#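 System: LDL receptor-deficient CHO ldlA cells overexpressing murine SR-BI | Timing: 3 h uptake period with compound, 37 °C | Medium: HEPES-buffered (25 mM, pH 7.4) F12 plus 0.5% BSA | Dosing: Single-point compound dose | Signal: Bottom-read fluorescence, 550/595 nm | Read-out: Retained DiI signal reflecting DiI-HDL uptake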
# SR-BI DiI inh: blocks mouse SR-BI lipid uptake from DiI-HDL | Q61009 | ldlA[mSR-BI] CHO cells, DiI-HDL uptake fluorescence, 3 h | inhibition, % at 12.5 µM | 320,000 tested, 0.96% active;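 active = mean replicate inhibition of at least 70% and a set share of replicates each scoring 70 or more; inconclusive = meets just one of the two criteria; inactive = fails both criteria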;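 also: 0% = median of neutral control wells and 100% = median of positive control wells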
# dFosB act: mouse delta FosB homodimer activation; 340,000 tested, 0.99% active; P13346; purified delta FosB, TAMRA-CDK5 oligo fluorescence polarization; percent of positive-control signal above neutral wells; activation, % at 25 µM; AID 493131;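 active = mean activation above about 17%, with every replicate also reaching it, limit read from the data, passing the limit was not always enough; inconclusive = only one of the two conditions met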
# Target sequence (P13346 whole entry, looked up): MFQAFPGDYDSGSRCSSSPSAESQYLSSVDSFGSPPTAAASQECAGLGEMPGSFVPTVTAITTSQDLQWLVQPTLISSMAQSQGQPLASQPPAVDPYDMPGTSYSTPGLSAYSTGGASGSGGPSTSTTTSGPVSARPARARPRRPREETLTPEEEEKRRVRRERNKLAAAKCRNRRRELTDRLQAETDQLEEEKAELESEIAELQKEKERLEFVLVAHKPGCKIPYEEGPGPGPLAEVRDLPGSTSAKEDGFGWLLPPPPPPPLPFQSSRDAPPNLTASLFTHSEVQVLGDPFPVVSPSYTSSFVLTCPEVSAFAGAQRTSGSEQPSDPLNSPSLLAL
# Xi reactivation: reactivates the inactive X chromosome in mouse fibroblasts; XiGFP mouse fibroblasts, % GFP-positive cells imaging, 3 d; cells co-treated with 5-aza-dC sensitizer; scaled so ellipticine positive control = 100%; activation, % at 7.58 µM; 360,000 tested, 0.055% active; AID 743238;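 active = mean normalized replicate activation at least 10% and every replicate at or above 10%; inconclusive = only one of the two criteria met; inactive = mean below 10% and not all replicates reach 10%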;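 also: 0% = median of on-plate neutral control wells and 100% = ellipticine 6 µM median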
#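 System: 68-5-11 XiGFP fibroblast line; Timing: 3 days compound exposure; Compound dosing: one concentration, pinned; Benchmarks: positive control ellipticine, 6 µM final; Buffer or medium: DMEM containing 5-aza-dC.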
# rRNA inh HTS: selective bacterial rRNA inhibition in E. coli; GFP signal change (wild-type ribosome), % (no concentration beside the values); 350,000 tested, 1.6% active; E. coli WT GFP vs humanized-ribosome RFP mutants, fluorescence, 24 h; stronger effect = lower value; DMSO median 0, no signal -100;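 active = significant combined selectivity score with lowered wild-type GFP, culture density cut under 30%, mutant RFP and density less affected; inactive = any of these conditions unmet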
# * marks the source's active call; other numbers are inactive results; ? = inconclusive; nt = not tested or not shown; ! = a repeat was not active. Hits are enriched below; roughly 2.6% of the tested compounds scored in any of these assays.
SMILES,PvdQ inh,SR-BI DiI-HDL act,SR-BI DiI inh,dFosB act,Xi reactivation,rRNA inh HTS
Nc1cc2ccncc2c2ccccc12,-6,13,-13,23*,0,8
CCCCOc1ccc(C(=O)NCCN2CCC(n3c(=O)[nH]c4ccccc43)CC2)cc1,nt,nt,nt,nt,0,-45*
O=C1C(Cc2ccccc2)Nc2ncnc(N3CCN(c4ccccc4)CC3)c2N1Cc1ccccc1 (configuration not stated),9,26,-26,13,0,11
COc1ccc(CNC(=O)c2c(-c3c(F)cccc3Cl)noc2C)cc1,-20,-8,8,2,0,11
N#Cc1c(NC(=O)c2ccccc2Cl)n(Cc2ccccc2)c2nc3ccccc3nc12,-2,-33,33,-13,0,-17*
O=c1[nH]c2ccccc2cc1CN(Cc1cccnc1)S(=O)(=O)c1ccc(Cl)cc1,5,35,-35,-7,0,-45*
C=CCn1c(-c2cc3cccc(OC)c3o2)n[nH]c1=S,-9,nt,nt,-10,0,-23*
CCCCNc1c(-c2ccc(-c3ccc(C(C)=O)cc3)c(OC)c2)nc2cnccn12,-9,-73,73*,1,nt,nt
CCOC(=O)C1CCCN(C2CC(=O)N(c3ccc(C)c(C)c3)C2=O)C1 (configuration not stated),-9,40,-40,-1,nt,nt
COCCNc1nnc(SCC(=O)Nc2sc3c(c2C(=O)c2ccccc2)CCCC3)s1,-18,-75,75*,-12,0,-15
Cc1[nH]c2ccccc2c1N=Nc1ccc(F)cc1,15,-83,83*,-13,0,-52
Cc1nnc(NC(=O)C2CCCN(S(=O)(=O)c3ccccc3C(F)(F)F)C2)s1 (configuration not stated),-7,5,-5,-5,nt,nt
CC1=C(C#N)C(=O)N(C)C(C)(C)C1,-11,140*,-140,-4,nt,nt
O=C(c1ccc(Cn2cnnn2)cc1)N1CCCC(Nc2ccc(F)cc2)C1 (configuration not stated),16,-11,11,-2,0,1
O=C(CCSCCC(=O)NN=Cc1ccc(F)cc1)NN=Cc1ccc(F)cc1,-2,-82,82*,-16,0,12
CC(C)Cn1c(N)c(C(=O)COC(=O)c2cccc(Cl)c2)c(=O)n(C)c1=O,-8,-25,25,-16,0,-28*
CCCN(CC1CC1)C(=O)CSc1ncnc2sccc12,-4,-4,4,-12,-1,-18*
CCOC(=O)c1cc(C(=O)Nc2sc3c(c2C#N)CCCC3)nn1C,-16,-76,76*,6,0,5
CC(=O)c1cccc(NC(=O)c2ccc3ccccc3c2)c1,-13,-72,72*,-20,0,-23
O=C(NCc1cccnc1)c1ccc(COc2ccc3c(c2)CCC3)o1,-3,-20,20,3,nt,-21*
O=C(N[C@@H]1CC[C@H](CCn2cc(-c3ccccn3)nn2)O[C@H]1CO)c1ccncc1,nt,nt,nt,nt,1,-2
COc1ccc(NS(=O)(=O)c2cc([N+](=O)[O-])ccc2NN=Cc2ccccc2OCC(=O)O)cc1,-19,-8,8,-7,0,-32*
COc1ccc(/C=c2\s/c(=C\C(=O)C(C)(C)C)[nH]c2=O)cc1O,-14,nt,nt,-22,0,-26*
Cc1ccc(C2C(C(=O)c3cccs3)=C(O)C(=O)N2c2cccc(C)n2)cc1 (configuration not stated),-17,-6,6,-7,0,-15*
COc1c(/C=N/NC(=O)c2ccncc2)c(CCN(C)C(C)=O)cc2c1OCO2,-15,145*,-145,-7,0,11
SMILES,PvdQ inh,SR-BI DiI-HDL act,SR-BI DiI inh,dFosB act,Xi reactivation,rRNA inh HTS
COc1cc2nc(CN3CCOCC3)n(CC(=O)N3CCCCCC3)c(=O)c2cc1OC,1,1,-1,4,0,10
COc1ccc(NC(=O)Cc2c[nH]c3ccccc23)cc1S(=O)(=O)N1CCCCC1,2,-24,24,-8,0,nt
CCc1cc2cc3c(cc2nc1SCC(=O)Nc1nccs1)OCO3,11,-21,21,8,nt,nt
COCCn1c(=NC(=O)/C=C/c2ccccc2)sc2cc(NC(C)=O)ccc21,8,-88,88*,-9,0,nt
COc1ccc2c(-c3ccc(SC)cc3)c(-c3ccc(S(C)(=O)=O)cc3)sc2c1,7,-81,81*,4,0,5
COc1ccc(-n2c(-c3ccc(Cl)cc3)c[n+]3c2CCc2ccccc2-3)cc1,-10,-11,11,-2,0,-59
CCCCC(CC)C(=O)Nc1cc(=O)[nH]c2nc3ccccc3n12 (configuration not stated),-4,410*,-410,-12,0,11
Cc1nn(-c2ccccc2)c(N2CCCC2)c1/C=N/NC(=S)Nc1ccc(F)cc1,8,nt,nt,-12,-1,-1
Cc1ccc(C(=O)N2CCN(c3ccc(C(F)(F)F)cn3)CC2)c(C)c1,-6,16,-16,-12,nt,nt
COc1cccc(S(=O)(=O)Nc2ccc3c(c2)[C@H]2C[C@H](CC(=O)N(C)C)O[C@@H](CO)[C@H]2O3)c1,nt,nt,nt,nt,0,2
O=C(Nc1cccnc1)c1ccc(F)c(S(=O)(=O)N2CCOCC2)c1,-17,-1,1,5,0,0
Cn1nnnc1Sc1ncnc2scc(-c3ccc(C(F)(F)F)cc3)c12,-11,1,-1,-11,0,-11
CCCCn1nc2cc(C(=O)NC3CCc4ccccc43)ccc2c1OCC (configuration not stated),-14,-77,77*,1,0,-4
Cc1nc(N2CCC(C)CC2)c2c(C)c(C(=O)Nc3ccc(C)c(F)c3)sc2n1,-2,-87,87*,-8,0,2
CN(CC1CCCN(CCc2ccc(Cl)cc2)C1)C(=O)c1ccc2nc[nH]c2c1 (configuration not stated),-8,16,-16,-7,0,5
Cc1ccccc1C(=O)N1CCN(c2ncnc3c2cnn3-c2ccccc2)CC1,-3,-17,17,-14,nt,nt
CCN(CC)C(=O)c1sc2nc(-c3ccc(OC)cc3)cn2c1C,5,-36,36,-6,nt,nt
